Experimental data reported in ChEMBL document CHEMBL1154727, “Cytotoxic activity of 3-(5-phenyl-3H-[1,2,4]dithiazol-3-yl)chromen-4-ones and 4-oxo-4H-chromene-3-carbothioic acid N-phenylamides” (Eur J Med Chem, 2010).

Key:
[1] = system: PC-3; assay: Growth inhibition of human PC3 cells after 48 hrs by sulforhodamine B assay; assay type: functional, cell-based; conditions: PC-3, 48 h
Procedure, shortened: (§1)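 Cells kept in RPMI-1640 with 10% FBS, penicillin and streptomycin; trypan blue viability check beforehand. Seeded at 1 × 10^4 cells/well, 24 h at 37 °C, 5% CO2, then treated in quadruplicate for 48 h. Compounds diluted in medium with 50 µg/ml gentamycin; single test level 100 µM. TCA fixation at 4 °C for 1 h, SRB stain, Tris pH 10.5 solubilization, OD 540 nm. IC50 taken as the mean from dose-response curves.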

[2] = system: PC-3; assay: Growth inhibition of human PC3 cells at 100 uM after 48 hrs by sulforhodamine B assay; assay type: functional; conditions: PC-3, 48 h, read-out: GI; procedure, shortened: as §1
[3] = system: HEp-2; assay: Growth inhibition of human Hep2 cells after 48 hrs by sulforhodamine B assay; assay type: functional, cell-based; conditions: HEp-2, 48 h; procedure, shortened: as §1
[4] = system: OVCAR-5 (human); assay: Growth inhibition of human OVCAR-5 cells at 100 uM after 48 hrs by sulforhodamine B assay; conditions: OVCAR-5, 48 h, read-out: GI
[5] = system: OVCAR-5 (human); assay: Growth inhibition of human OVCAR-5 cells after 48 hrs by sulforhodamine B assay; conditions: OVCAR-5, 48 h
[6] = system: A549; assay: Growth inhibition of human A549 cells after 48 hrs by sulforhodamine B assay; assay type: functional, cell-based; conditions: A549, 48 h; procedure, shortened: as §1
[7] = system: IMR-32; assay: Growth inhibition of human IMR32 cells at 100 uM after 48 hrs by sulforhodamine B assay; assay type: functional; conditions: IMR-32, 48 h, read-out: GI; procedure, shortened: as §1
[8] = system: HEp-2; assay: Growth inhibition of human Hep2 cells at 100 uM after 48 hrs by sulforhodamine B assay; assay type: functional; conditions: HEp-2, 48 h, read-out: GI; procedure, shortened: as §1
[9] = system: A549; assay: Growth inhibition of human A549 cells at 100 uM after 48 hrs by sulforhodamine B assay; assay type: functional; conditions: A549, 48 h, read-out: GI; procedure, shortened: as §1
[10] = system: COLO 205; assay: Growth inhibition of human COLO205 cells at 100 uM after 48 hrs by sulforhodamine B assay; assay type: functional; conditions: COLO 205, 48 h, read-out: GI; procedure, shortened: as §1
[11] = system: COLO 205; assay: Growth inhibition of human COLO205 cells after 48 hrs by sulforhodamine B assay; assay type: functional, cell-based; conditions: COLO 205, 48 h; procedure, shortened: as §1
[12] = system: IMR-32; assay: Growth inhibition of human IMR32 cells after 48 hrs by sulforhodamine B assay; assay type: functional, cell-based; conditions: IMR-32, 48 h; procedure, shortened: as §1
[13] = system: COLO 205; assay: Growth inhibition of human COLO205 cells at 20 uM after 48 hrs by sulforhodamine B assay; assay type: functional; conditions: COLO 205, 48 h, read-out: GI
Procedure, shortened: (§2)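 Cells kept in RPMI-1640 with 10% FBS, penicillin and streptomycin; viability checked by trypan blue before use. Seeded at 1 × 10^4 cells/well, 24 h at 37 °C in 5% CO2, then compound (diluted in medium with gentamycin) added in quadruplicate for 48 h. Cells fixed with cold 50% TCA at 4 °C for 1 h, stained with 0.4% SRB, dye dissolved in 10 mM Tris pH 10.5, OD read at 540 nm.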

[14] = system: OVCAR-3; assay: Growth inhibition of human OVCAR-3 cells at 20 uM after 48 hrs by sulforhodamine B assay; assay type: functional; conditions: OVCAR-3, 48 h, read-out: GI; procedure, shortened: as §2
[15] = system: PC-3; assay: Growth inhibition of human PC3 cells at 20 uM after 48 hrs by sulforhodamine B assay; assay type: functional; conditions: PC-3, 48 h, read-out: GI; procedure, shortened: as §2
[16] = system: PC-3; assay: Growth inhibition of human PC3 cells at 10 uM after 48 hrs by sulforhodamine B assay; assay type: functional; conditions: PC-3, 48 h, read-out: GI
Procedure, shortened: (§3)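 Cells grown in RPMI-1640 with 10% FBS and antibiotics, plated at 1 × 10^4 cells/well for 24 h at 37 °C, 5% CO2. Agents diluted in gentamycin-containing medium, then added in quadruplicate for 48 h. Cells fixed with cold TCA at 4 °C for 1 h, stained with 0.4% SRB, and dye dissolved in 10 mM Tris pH 10.5; absorbance read at 540 nm.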

[17] = system: COLO 205; assay: Growth inhibition of human COLO205 cells at 10 uM after 48 hrs by sulforhodamine B assay; assay type: functional; conditions: COLO 205, 48 h, read-out: GI; procedure, shortened: as §3
[18] = system: OVCAR-5 (human); assay: Growth inhibition of human OVCAR-5 cells at 10 uM after 48 hrs by sulforhodamine B assay; conditions: OVCAR-5, 48 h, read-out: GI
[19] = system: HEp-2; assay: Growth inhibition of human Hep2 cells at 10 uM after 48 hrs by sulforhodamine B assay; assay type: functional; conditions: HEp-2, 48 h, read-out: GI; procedure, shortened: as §3
[20] = system: A549; assay: Growth inhibition of human A549 cells at 10 uM after 48 hrs by sulforhodamine B assay; assay type: functional; conditions: A549, 48 h, read-out: GI; procedure, shortened: as §3
[21] = system: IMR-32; assay: Growth inhibition of human IMR32 cells at 10 uM after 48 hrs by sulforhodamine B assay; assay type: functional; conditions: IMR-32, 48 h, read-out: GI; procedure, shortened: as §3
[22] = system: HEp-2; assay: Growth inhibition of human Hep2 cells at 1 uM after 48 hrs by sulforhodamine B assay; assay type: functional; conditions: HEp-2, 48 h, read-out: GI; procedure, shortened: as §3
[23] = system: IMR-32; assay: Growth inhibition of human IMR32 cells at 1 uM after 48 hrs by sulforhodamine B assay; assay type: functional; conditions: IMR-32, 48 h, read-out: GI; procedure, shortened: as §3
[24] = system: A549; assay: Growth inhibition of human A549 cells at 1 uM after 48 hrs by sulforhodamine B assay; assay type: functional; conditions: A549, 48 h, read-out: GI; procedure, shortened: as §3

SMILES | IC50 [1] [µM] | inhibition of growth at 100 µM [2] [%] | IC50 [3] [µM] | inhibition of growth at 100 µM [4] [%] | IC50 [5] [µM] | IC50 [6] [µM] | inhibition of growth at 100 µM [7] [%] | inhibition of growth at 100 µM [8] [%] | inhibition of growth at 100 µM [9] [%] | inhibition of growth at 100 µM [10] [%] | IC50 [11] [µM] | IC50 [12] [µM] | also measured
O=c1c(C2N=C(c3ccccc3)SS2)coc2ccccc12 (stereo not given) | > 100 | 23 | > 100 | 11 | > 100 | > 100 | 82 | 48 | 42 | 18 | > 100 | 16.5 | –
O=c1c(C2N=C(c3ccccc3)SS2)coc2cc(Cl)c(F)cc12 (stereo not given) | 56.9 | 76 | 97.6 | 75 | 61.7 | 93.5 | 80 | 52 | 57 | 45 | > 100 | 56.8 | –
O=c1c(C2N=C(c3ccccc3)SS2)coc2ccc(Cl)cc12 (stereo not given) | 52.7 | 62 | 74.9 | 71 | 66.5 | 71.3 | 92 | 69 | 73 | 12 | > 100 | 10 | –
O=c1c(C(=S)Nc2ccccc2)coc2ccc(F)cc12 | > 100 | 45 | > 100 | 49 | > 100 | 71.9 | 59 | 32 | 70 | 26 | > 100 | 89.8 | –
O=c1c(C(=S)Nc2ccccc2)coc2cc(Cl)c(Cl)cc12 | 95.4 | 16 | > 100 | 2 | > 100 | 71.2 | 18 | 4 | 3 | 16 | > 100 | 89.9 | –
O=c1c(C2N=C(c3ccccc3)SS2)coc2cc(Cl)c(Cl)cc12 (stereo not given) | 60 | 70 | 98 | 68 | 65.2 | 95 | 77 | 51 | 52 | 50 | > 100 | 58 | –
O=c1[nH]cc(F)c(=O)[nH]1 [FLUOROURACIL] | – | – | – | – | – | – | – | – | – | – | 21 | – | inhibition of growth at 20 µM [13]: 12%; inhibition of growth at 20 µM [14]: 26%; inhibition of growth at 20 µM [15]: 20%
O=c1c(C(=S)Nc2ccccc2)coc2ccccc12 | 60.6 | 63 | > 100 | 58 | 86.4 | 52.8 | 53 | 32 | 79 | 71 | 72.6 | 95.8 | –
O=c1c(C2N=C(c3ccccc3)SS2)coc2cc(Cl)ccc12 (stereo not given) | 38.4 | 81 | > 100 | 91 | 10.5 | 57.5 | 53 | 31 | 76 | 57 | 76.7 | 95.1 | –
O=c1c(C2N=C(c3ccccc3)SS2)coc2ccc(F)cc12 (stereo not given) | > 100 | 32 | 98.6 | 27 | > 100 | 91.1 | 75 | 51 | 55 | 37 | > 100 | 14.6 | –
CO[C@@]12[C@H](COC(N)=O)C3=C(C(=O)C(C)=C(N)C3=O)N1C[C@@H]1N[C@@H]12 [MITOMYCIN] | 1.5 | – | 1.5 | – | – | – | – | – | – | – | – | – | inhibition of growth at 10 µM [16]: 41%; inhibition of growth at 10 µM [17]: 44%; inhibition of growth at 10 µM [18]: 65%
O=c1c(C(=S)Nc2ccccc2)coc2cc(Cl)ccc12 | 90.8 | 55 | > 100 | 47 | > 100 | 63.6 | 56 | 41 | 66 | 38 | > 100 | 92.7 | –
Cc1ccc2occ(C3N=C(c4ccccc4)SS3)c(=O)c2c1 (stereo not given) | > 100 | 40 | > 100 | 54 | 93.7 | 66.5 | 53 | 43 | 67 | 32 | > 100 | 70.7 | –
CC(=O)O[C@H]1C(=O)[C@@]2(C)[C@H]([C@H](OC(=O)c3ccccc3)[C@]3(O)C[C@H](OC(=O)[C@H](O)[C@@H](NC(=O)c4ccccc4)c4ccccc4)C(C)=C1C3(C)C)[C@]1(OC(C)=O)CO[C@@H]1C[C@@H]2O [PACLITAXEL] | – | – | – | – | 2.7 | 2.7 | – | – | – | – | – | – | inhibition of growth at 10 µM [19]: 55%; inhibition of growth at 10 µM [20]: 67%; inhibition of growth at 10 µM [21]: 45%
COc1cccc2c1C(=O)c1c(O)c3c(c(O)c1C2=O)C[C@@](O)(C(=O)CO)C[C@@H]3O[C@H]1C[C@H](N)[C@H](O)[C@H](C)O1 [DOXORUBICIN] | – | – | – | – | – | – | – | – | – | – | – | 1.7 | inhibition of growth at 1 µM [22]: 57%; inhibition of growth at 1 µM [23]: 55%; inhibition of growth at 1 µM [24]: 93%
